Measured values published in ChEMBL document CHEMBL1143719, “Design, synthesis, and anticonvulsant activity of some sulfamides” (Bioorg Med Chem, 2007).
Calls of active or inactive are those of the source. The rule behind the calls is not given here.

Experiments:
[1] = (§1) Neurotoxicity in intraperitoneally dosed Albino mouse by RotoRod test; type: toxicity, organism-based; details: Albino, in vivo, ip
Procedure, shortened: (§2)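 Median neurotoxic dose in albino mice given compound ip in 30% PEG 400 and 10% water, at the time of peak effect. Six animals per dose were tested on RotoRod and the percentage showing minimal neurotoxicity was recorded. Where TD50 could not be completed, the highest dose tested is reported.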

[2] = system: Mus musculus; assay: as §1; type: toxicity, organism-based; details: in vivo, ip; procedure, shortened: as §2
[3] = system: Mus musculus; assay: Neurotoxicity in Albino mouse at 100 mg/kg, ip after 0.5 hrs by RotoRod test; type: toxicity, organism-based; parameters: dose 100 mg/kg, route intraperitoneal; details: in vivo
Procedure, shortened: (§3)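 RotoRod neurotoxicity screen in mice dosed ip at 30, 100 and 300 mg/kg, in vehicle of 30% PEG 400 and 10% water (0.01 mL/g). Three animals per dose, tested 0.5 and 4 h after administration. Affected animals were scored per group.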

[4] = system: Mus musculus; assay: Anticonvulsant activity in Albino mouse at 100 mg/kg, ip after 4 hrs by MES assay; type: functional, organism-based; parameters: dose 100 mg/kg
Procedure, shortened: (§4)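 Mice given compound ip at 30, 100 and 300 mg/kg in 30% polyethylene glycol 400 and 10% water, 0.01 mL/g body weight. Three animals per dose. Maximal electroshock (MES) or pentylenetetrazol (PTZ) seizure tests were run 0.5 and 4 h after dosing, and animals protected were counted.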

[5] = system: Mus musculus; assay: Neurotoxicity in Albino mouse at 30 mg/kg, ip after 0.5 hrs by RotoRod test; type: toxicity, organism-based; parameters: dose 30 mg/kg, route intraperitoneal; details: in vivo; procedure, shortened: as §3
[6] = system: Mus musculus; assay: Anticonvulsant activity in Albino mouse at 30 mg/kg, ip after 0.5 hrs by PTZ assay; type: functional, organism-based; parameters: dose 30 mg/kg; procedure, shortened: as §4
[7] = system: Mus musculus; assay: Anticonvulsant activity in Albino mouse at 30 mg/kg, ip after 4 hrs by PTZ assay; type: functional, organism-based; parameters: dose 30 mg/kg; procedure, shortened: as §4
[8] = system: Mus musculus; assay: Anticonvulsant activity assessed as time of peak effect in intraperitoneally dosed Albino mouse by MES assay; type: functional
Procedure, shortened: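 Phase II quantification in albino mice (ip; 30% PEG 400 and 10% water vehicle). Time of peak effect was determined first. Groups of six mice then received different doses at that time. MES ED50 is the dose protecting 50% of animals, in µmol/kg.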

[9] = species on record: Mus musculus; assay: Protective index, ratio of TD50 against Albino mouse to ED50 for Albino mouse; type: functional
[10] = system: Mus musculus; assay: Neurotoxicity in intraperitoneally dosed Albino mouse at 385 umol/kg by RotoRod test; type: toxicity, organism-based; details: in vivo, ip; procedure, shortened: as §2
[11] = system: Mus musculus; assay: Neurotoxicity in Albino mouse at 30 mg/kg, ip after 4 hrs by RotoRod test; type: toxicity, organism-based; parameters: dose 30 mg/kg, route intraperitoneal; details: in vivo; procedure, shortened: as §3
[12] = system: Mus musculus; assay: Anticonvulsant activity in Albino mouse at 30 mg/kg, ip after 4 hrs by MES assay; type: functional, organism-based; parameters: dose 30 mg/kg; procedure, shortened: as §4
[13] = system: Mus musculus; assay: Anticonvulsant activity in intraperitoneally dosed Albino mouse at 385 umol/kg by PTZ assay; type: functional, organism-based
Procedure, shortened: (§5)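 Phase II PTZ test in albino mice dosed ip (30% PEG 400 and 10% water), at the predetermined time of peak effect, in groups of six animals.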

[14] = system: Mus musculus; assay: Anticonvulsant activity in Albino mouse at 100 mg/kg, ip after 4 hrs by PTZ assay; type: functional, organism-based; parameters: dose 100 mg/kg; procedure, shortened: as §4
[15] = system: Mus musculus; assay: Anticonvulsant activity in Albino mouse at 100 mg/kg, ip after 0.5 hrs by PTZ assay; type: functional, organism-based; parameters: dose 100 mg/kg; procedure, shortened: as §4
[16] = system: Mus musculus; assay: Neurotoxicity in Albino mouse at 100 mg/kg, ip after 4 hrs by RotoRod test; type: toxicity, organism-based; parameters: dose 100 mg/kg, route intraperitoneal; details: in vivo; procedure, shortened: as §3
[17] = system: Mus musculus; assay: Neurotoxicity in intraperitoneally dosed Albino mouse at 362 umol/kg by RotoRod test; type: toxicity, organism-based; details: in vivo, ip; procedure, shortened: as §2
[18] = system: Mus musculus; assay: Anticonvulsant activity in intraperitoneally dosed Albino mouse at 362 umol/kg by PTZ assay; type: functional, organism-based; procedure, shortened: as §5
[19] = system: Mus musculus; assay: Anticonvulsant activity in Albino mouse at 100 mg/kg, ip after 0.5 hrs by MES assay; type: functional, organism-based; parameters: dose 100 mg/kg; procedure, shortened: as §4

SMILES: O=S(=O)(NC1CCCCC1)NC1CCCCC1
- TD50 [1]: > 385 µmol/kg
- Activity [2]: 0%
- Activity [3]: Non-toxic
- Activity [4]: inactive
- Activity [5]: Non-toxic
- Activity [6]: inactive
- Activity [7]: inactive
- Activity [8]: 0.5 h
- PI [9]: >2.5
- Activity [10]: 0%
- Activity [11]: Non-toxic
- Activity [12]: inactive
- Activity [13]: inactive
- Activity [14]: inactive
- Activity [15]: inactive
- Activity [16]: Non-toxic

SMILES: O=S(=O)(NCc1ccccc1)NCc1ccccc1 [BENZYL(BENZYLSULFAMOYL)AMINE]
- TD50 [1]: > 362 µmol/kg
- Activity [2]: 0%
- Activity [17]: 0%
- Activity [3]: Non-toxic
- Activity [4]: inactive
- Activity [5]: Non-toxic
- Activity [6]: inactive
- Activity [7]: inactive
- Activity [8]: 2 h
- PI [9]: >1.5
- Activity [18]: inactive
- Activity [11]: Non-toxic
- Activity [12]: inactive
- Activity [19]: Active
- Activity [14]: inactive
- Activity [15]: inactive
- Activity [16]: Non-toxic
